Measurements from different studies.
Lines come from different studies, so protocols differ.

| SMILES | tested on | assay | system | setting | endpoint | value |
| --- | --- | --- | --- | --- | --- | --- |
| Cc1ncsc1-c1ccc(CNC(=O)[C@@H]2C[C@@H](O)CN2C(=O)[C@@H](NC(=O)CCCCCCCCCCNC(=O)O[C@H]2C[C@@H](C)C=C3C=C[C@H](C)[C@H](CC[C@@H]4C[C@@H](O)CC(=O)O4)[C@H]32)C(C)(C)C)cc1 | – | metabolic stability | mouse, liver microsomes | 1 µM, 5 min, pH 7.4 | compound remaining | 41.2% |
| Cc1ccc2c(c1)nc(/C=C/c1cccc3cccnc13)n2-c1ccccc1 | – | metabolic stability | rat, liver microsomes | 1.5 µM, 45 min | compound remaining | 17.8% |
| Cc1ccnc2c1NC(=O)c1cccnc1N2C1CC1 | MT4 | cell growth or viability, MTT | – | 5 days | CC50 | 0.82 µg/mL |
| C=C(CCO)Cn1cnc2c(=O)[nH]c(N)nc21 | MT4 | cell growth or viability, MTT | – | 7 days | CC50 | > 100 µM |
| N=C(N)c1ccc(OCCCCCCCOc2ccc(C(=N)N)cc2)cc1 | – | haemolysis | sheep | 200 µg/mL, 20 h | haemolysis | 9.2% |
| Nc1ncnc2c1ncn2[C@@H]1C=C[C@@]2(CO)C[C@@H]12 | MT4 | cell growth or viability, MTT | – | 5 days | CC50 | > 100 µg/mL |
| N=C(N)c1ccc(OCc2ccc(COc3ccc(C(=N)N)cc3)cc2)cc1 | – | haemolysis | sheep | 200 µg/mL, 20 h | haemolysis | 0.4% |
| COc1cccc2c1C(=O)c1c(O)c3c(c(O)c1C2=O)C[C@@](O)(C(=O)CO)C[C@@H]3O[C@H]1C[C@H](N)[C@H](O)[C@H](C)O1 | BJ | cell growth or viability | – | – | IC50 | 0.1 µM |
| N=C(N)c1ccccc1OCc1cccc(COc2ccccc2C(=N)N)c1 | – | haemolysis | sheep | 200 µg/mL, 1 h | haemolysis | 0% |
| COc1cc(/C=C/C(=O)OCCCc2ccc(O[C@H](COC(=O)/C=C/c3ccc(O)c(OC)c3)[C@@H](OC)c3ccc(O)c(OC)c3)c(OC)c2)ccc1O | MT4 | cell growth or viability | – | 72 h | CC50 | > 10 µM |
| C[C@H](Cn1cnc2c(N)ncnc21)OCP(=O)(O)O | MT4 | cell growth or viability, MTT | – | 5 days | CC50 | 6.73 µg/mL |
| N=C(N)c1ccc(OCCSCCOc2ccc(C(=N)N)cc2)cc1 | – | haemolysis | sheep | 200 µg/mL, 20 h | haemolysis | 0% |
| O=c1ccn([C@@H]2C=C[C@@]3(CO)C[C@@H]23)c(=O)[nH]1 | MT4 | cell growth or viability, MTT | – | 5 days | CC50 | > 100 µg/mL |
| CC(=O)Nc1nnc(N2CCN([C@@H](C)c3ccc4c(c3)OCO4)CC2)s1 | – | – | dog, plasma | 1 µM | fraction unbound | 0.125 |
| CON=C(N)c1ccc(-c2ccc(-c3ccc(C(N)=NOC)cc3)o2)cc1 | Cytochrome P450 2J2 (CYP2J2, Homo sapiens, UniProt P51589) | enzyme activity, substrate | – | – | Km | 0.9 µM |
